Test [1] concerns the target T1, P2X purinoceptor 2 (Rattus norvegicus, UniProt P49653).
T1 sequence (P49653 whole entry): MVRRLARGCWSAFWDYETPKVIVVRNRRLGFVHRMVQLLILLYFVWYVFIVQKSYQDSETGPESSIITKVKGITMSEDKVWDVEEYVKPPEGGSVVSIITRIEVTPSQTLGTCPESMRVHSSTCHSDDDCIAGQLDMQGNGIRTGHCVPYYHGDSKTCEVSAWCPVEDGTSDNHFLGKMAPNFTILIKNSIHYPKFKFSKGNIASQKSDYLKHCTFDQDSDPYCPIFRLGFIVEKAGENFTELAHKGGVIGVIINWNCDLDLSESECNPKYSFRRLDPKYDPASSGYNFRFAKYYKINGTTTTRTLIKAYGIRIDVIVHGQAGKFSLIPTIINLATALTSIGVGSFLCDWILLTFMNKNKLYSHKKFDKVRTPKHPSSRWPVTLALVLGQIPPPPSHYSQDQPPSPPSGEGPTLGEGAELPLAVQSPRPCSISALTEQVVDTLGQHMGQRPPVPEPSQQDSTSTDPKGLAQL
In words: Antagonist activity against rat P2X2 receptor expressed in Xenopus laevis oocyte assessed as inhibition of […] inward current by two-electrode voltage-clamp electrophysiology. The format is functional. Put shortly: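 Rat P2X2 or P2X4 cRNA was injected into collagenase-defolliculated Xenopus oocytes, which were kept at 19°C in ORi. Two-electrode voltage clamp was run 2-3 days later with perfusion in calcium-free Mg-ORi. 10 μM ATP was applied until steady-state current, then coapplied with incrementally larger test concentrations, with ATP-alone washout between. Inhibition was taken from the stationary current ratio, and IC50 from a Hill fit to pooled data.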
(In general: Two-electrode voltage clamp holds a large cell at a set potential and records current.)

Test [2] deals with T1, P2X purinoceptor 2. Nature of the test: Antagonist activity against rat P2X2 receptor expressed in Xenopus laevis oocyte assessed as inhibition of ATP-induced inward current by two-electrode voltage-clamp electrophysiology.
The target in test [3] is T2, P2X purinoceptor 2 (Rattus norvegicus) (UniProt P49653).
T2 sequence (whole entry): T1 sequence (P49653 whole entry)
Nature of the test: Antagonist activity against rat P2X2 receptor expressed in Xenopus laevis oocyte assessed as potentiation of ATP-induced inward current at 100 nM by two-electrode voltage-clamp electrophysiology.

Test [4] addresses T3, P2X purinoceptor 4 (Rattus norvegicus, UniProt P51577).
T3 sequence (P51577 whole entry): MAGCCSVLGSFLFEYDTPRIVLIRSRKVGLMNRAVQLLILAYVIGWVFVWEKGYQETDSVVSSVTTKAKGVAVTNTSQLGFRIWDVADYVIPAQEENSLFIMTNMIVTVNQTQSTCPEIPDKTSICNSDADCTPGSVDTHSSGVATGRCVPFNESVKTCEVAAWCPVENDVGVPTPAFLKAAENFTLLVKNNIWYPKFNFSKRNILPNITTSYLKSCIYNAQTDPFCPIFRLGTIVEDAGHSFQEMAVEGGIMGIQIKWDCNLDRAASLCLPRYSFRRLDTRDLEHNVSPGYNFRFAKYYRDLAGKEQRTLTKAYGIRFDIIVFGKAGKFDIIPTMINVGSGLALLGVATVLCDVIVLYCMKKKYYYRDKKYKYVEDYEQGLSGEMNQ
Nature of the test: Antagonist activity against rat P2X4 receptor expressed in Xenopus laevis oocyte assessed as inhibition of ATP-induced inward current by two-electrode voltage-clamp electrophysiology.

Test [5] has as its target P2Y purinoceptor 2 (Homo sapiens, UniProt P41231). In words: Antagonist activity against human P2Y2 receptor expressed in 1321N1 astrocytoma cells by calcium mobilization assay. In kind it is functional, cell-based. An outline of the steps:
(§1)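 Astrocytoma cell lines stably transfected with human P2Y2, human P2Y4 or rat P2Y6 receptor. Inhibition of receptor-mediated intracellular calcium mobilization was measured.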
(A change in cytosolic calcium serves as a functional read-out for many receptors and channels.)

The target in test [6] is P2Y purinoceptor 6 (Rattus norvegicus) (UniProt Q63371). Nature of the test: Antagonist activity against rat P2Y6 receptor expressed in 1321N1 astrocytoma cells by calcium mobilization assay.
Test [7] concerns the target P2Y purinoceptor 12 (Homo sapiens, UniProt Q9H244). In words: Displacement of [3H]PSB0413 from human platelet P2Y12 receptor. A general note: In a radioligand displacement assay an active substance lowers the binding of a labelled ligand.
Test [8] addresses P2Y purinoceptor 4 (Homo sapiens, UniProt P51582). In words: Antagonist activity against human P2Y4 receptor expressed in 1321N1 astrocytoma cells by calcium mobilization assay. In kind it is functional, cell-based. An outline of the steps: as §1
Test [9] in a line: Selectivity ratio of IC50 for rat P2X2 receptor to IC50 for rat P2X1 receptor.
For test [10], the target named is T4, P2X purinoceptor 1 (Rattus norvegicus, UniProt P47824).
T4 sequence (P47824 whole entry): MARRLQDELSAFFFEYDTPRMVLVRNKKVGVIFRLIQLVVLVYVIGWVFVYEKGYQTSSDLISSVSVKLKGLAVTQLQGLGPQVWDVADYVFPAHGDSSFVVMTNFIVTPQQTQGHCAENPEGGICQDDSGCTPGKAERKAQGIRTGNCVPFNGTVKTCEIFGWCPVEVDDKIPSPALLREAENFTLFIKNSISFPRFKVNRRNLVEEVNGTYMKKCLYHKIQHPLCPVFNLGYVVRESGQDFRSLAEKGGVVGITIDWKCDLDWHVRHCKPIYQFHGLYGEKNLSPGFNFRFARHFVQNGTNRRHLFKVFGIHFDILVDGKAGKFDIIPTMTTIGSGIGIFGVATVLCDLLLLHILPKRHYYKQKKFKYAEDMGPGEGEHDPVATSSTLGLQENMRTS
Nature of the test: Antagonist activity against rat P2X1 receptor expressed in Xenopus laevis oocyte assessed as inhibition of alpha, beta-meATP-induced inward current by two-electrode voltage-clamp electrophysiology. The format is functional.

The nature of test [11]: Selectivity ratio of IC50 for rat P2X2 receptor to IC50 for rat P2X2/3 receptor.
Test [12] in a line: Selectivity ratio of IC50 for rat P2X2 receptor to IC50 for rat P2X3 receptor.
For test [13], the target named is T5, P2X purinoceptor 3 (Rattus norvegicus, UniProt P49654).
T5 sequence (P49654 whole entry): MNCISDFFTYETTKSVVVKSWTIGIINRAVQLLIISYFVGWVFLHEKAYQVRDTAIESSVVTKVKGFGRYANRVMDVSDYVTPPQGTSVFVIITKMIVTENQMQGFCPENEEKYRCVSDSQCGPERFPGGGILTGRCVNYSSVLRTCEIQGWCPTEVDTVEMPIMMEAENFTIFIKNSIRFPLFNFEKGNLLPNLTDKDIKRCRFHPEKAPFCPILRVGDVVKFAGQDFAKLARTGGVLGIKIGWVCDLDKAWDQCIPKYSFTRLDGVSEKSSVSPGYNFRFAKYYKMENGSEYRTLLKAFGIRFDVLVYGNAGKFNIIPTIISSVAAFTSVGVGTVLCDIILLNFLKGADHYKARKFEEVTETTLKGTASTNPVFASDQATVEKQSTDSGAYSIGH
Nature of the test: Antagonist activity against rat P2X3 receptor expressed in Xenopus laevis oocyte assessed as inhibition of alpha, beta-meATP-induced inward current by two-electrode voltage-clamp electrophysiology. The format is functional.

The nature of test [14]: Selectivity ratio of IC50 for rat P2X2 receptor to IC50 for rat P2X7 receptor.
Test [15] is described as follows: Selectivity ratio of IC50 for rat P2X2 receptor to IC50 for rat P2X4 receptor.
The target of test [16] is T6, P2X2/P2X3 receptor (Rattus norvegicus, UniProt P49653+P49654).
T6 sequence (P49653 whole entry): T1 sequence (P49653 whole entry)
T6 sequence (P49654 whole entry): T5 sequence (P49654 whole entry)
Nature of the test: Antagonist activity against rat P2X2/3 receptor expressed in Xenopus laevis oocyte assessed as inhibition of alpha, beta-meATP-induced inward current by two-electrode voltage-clamp electrophysiology. The format is functional. An outline of the steps:
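Heteromer formed by injecting rP2X2 and rP2X3 cRNA at 1:2 (w/w). Agonist 1 μM α,β-meATP, applied repeatedly to keep homomeric P2X3 desensitized. Same steady-state coapplication protocol in Ca-free Mg-ORi. IC50 from a Hill fit to pooled data from 5-7 experiments.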

Test [17] concerns the target T7, P2X purinoceptor 7 (Rattus norvegicus, UniProt Q64663).
T7 sequence (Q64663 whole entry): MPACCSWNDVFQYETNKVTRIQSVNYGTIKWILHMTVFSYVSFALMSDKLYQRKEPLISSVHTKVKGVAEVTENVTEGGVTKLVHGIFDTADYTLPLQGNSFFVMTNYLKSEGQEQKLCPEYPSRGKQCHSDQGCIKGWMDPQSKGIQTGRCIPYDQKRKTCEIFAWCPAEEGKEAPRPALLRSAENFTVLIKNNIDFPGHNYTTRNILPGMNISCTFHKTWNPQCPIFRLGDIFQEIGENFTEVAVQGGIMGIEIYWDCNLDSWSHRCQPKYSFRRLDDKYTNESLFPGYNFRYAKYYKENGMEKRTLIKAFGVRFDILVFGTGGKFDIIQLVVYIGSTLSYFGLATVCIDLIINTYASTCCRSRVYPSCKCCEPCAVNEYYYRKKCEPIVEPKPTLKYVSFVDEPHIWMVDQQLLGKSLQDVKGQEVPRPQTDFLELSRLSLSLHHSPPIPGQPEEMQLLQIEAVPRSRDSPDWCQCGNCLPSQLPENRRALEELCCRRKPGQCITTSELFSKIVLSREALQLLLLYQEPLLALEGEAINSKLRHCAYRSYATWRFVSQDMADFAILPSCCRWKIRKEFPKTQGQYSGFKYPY
In words: Antagonist activity against rat P2X7 receptor expressed in Xenopus laevis oocyte assessed as inhibition of […] inward current by two-electrode voltage-clamp electrophysiology. The format is functional.

Consider 13 compounds from ChEMBL document CHEMBL1671813, “Discovery of potent competitive antagonists and positive modulators of the P2X2 receptor” (J Med Chem, 2011).

pIC50, pKi: −log10 of the molar value.

P2Y purinoceptor 4, sequence (P51582 whole entry): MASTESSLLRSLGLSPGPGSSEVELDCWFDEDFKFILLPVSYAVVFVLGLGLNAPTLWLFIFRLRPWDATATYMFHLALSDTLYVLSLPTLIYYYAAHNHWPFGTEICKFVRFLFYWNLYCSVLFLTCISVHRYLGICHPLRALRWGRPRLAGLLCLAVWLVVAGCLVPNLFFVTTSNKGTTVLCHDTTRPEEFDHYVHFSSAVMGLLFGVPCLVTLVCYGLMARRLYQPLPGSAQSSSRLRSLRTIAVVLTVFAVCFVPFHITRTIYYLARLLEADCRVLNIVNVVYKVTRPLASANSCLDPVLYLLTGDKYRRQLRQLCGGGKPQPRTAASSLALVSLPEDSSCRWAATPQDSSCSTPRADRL
P2Y purinoceptor 12, sequence (Q9H244 whole entry): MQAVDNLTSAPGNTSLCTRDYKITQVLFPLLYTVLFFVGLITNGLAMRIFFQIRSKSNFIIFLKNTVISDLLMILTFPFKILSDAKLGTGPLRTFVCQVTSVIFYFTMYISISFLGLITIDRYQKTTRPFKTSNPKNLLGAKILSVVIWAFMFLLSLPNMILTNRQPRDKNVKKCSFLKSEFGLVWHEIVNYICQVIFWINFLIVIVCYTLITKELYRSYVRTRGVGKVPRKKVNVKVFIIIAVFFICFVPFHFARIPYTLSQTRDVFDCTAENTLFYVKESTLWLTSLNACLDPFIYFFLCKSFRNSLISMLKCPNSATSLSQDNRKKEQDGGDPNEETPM
P2Y purinoceptor 2, sequence (P41231 whole entry): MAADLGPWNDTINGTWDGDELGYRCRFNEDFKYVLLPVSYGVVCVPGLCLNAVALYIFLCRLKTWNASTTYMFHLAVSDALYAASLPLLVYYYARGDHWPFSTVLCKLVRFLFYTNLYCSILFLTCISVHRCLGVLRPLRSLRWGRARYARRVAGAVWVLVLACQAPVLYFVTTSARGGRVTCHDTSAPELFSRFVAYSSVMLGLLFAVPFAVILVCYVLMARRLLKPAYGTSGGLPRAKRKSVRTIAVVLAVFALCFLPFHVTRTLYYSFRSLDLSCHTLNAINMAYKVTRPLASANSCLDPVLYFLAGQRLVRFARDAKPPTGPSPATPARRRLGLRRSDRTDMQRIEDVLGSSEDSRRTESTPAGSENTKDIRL

A word on the pIC50: it is the negative decadic logarithm of the IC50, by convention in mol/L. For `Nc1ncnc2c1ncn2[C@@H]1O[C@H](COP(=O)(O)OP(=O)(O)OP(=O)(O)O)[C@H]2OC3(O[C@H]21)C([N+](=O)[O-])=CC(=[N+]([O-])[O-])C=C3[N+](=O)[O-]` (some centres undefined) [TNP-ATP SODIUM], the figures for the pIC50 in test [1] and in test [2] were 4.40 and 5.40, respectively.
In the case of `Nc1c(S(=O)(=O)O)cc(Nc2ccc(Nc3ccccc3)c(S(=O)(=O)O)c2)c2c1C(=O)c1ccccc1C2=O`, the potentiation % in test [3] was 110%.
In general, pKi refers to the negative decadic logarithm of the Ki, by convention in mol/L. Regarding `COc1cccc(Nc2cc(S(=O)(=O)O)c(N)c3c2C(=O)c2ccccc2C3=O)c1`, the negative-log IC50 (pIC50) was < 5.00 in test [4]; 5.00 in test [5]; < 5.00 in [6]; 6.21 in [2]; 5.00 in [8]. For the same compound, the pKi in test [7] is 5.00.
Take `Cc1cccc(Nc2cc(S(=O)(=O)O)c(N)c3c2C(=O)c2ccccc2C3=O)c1`: the negative logarithm of the IC50 (pIC50) in [4] is < 5.00; in test [5], 5.00; in test [6], 5.41; in test [2] it was 6.10; in [8], < 5.00. The pKi in [7] is 5.00.
For `Nc1c(S(=O)(=O)O)cc(Nc2cccc(Nc3nc(Cl)nc(Cl)n3)c2)c2c1C(=O)c1ccccc1C2=O`, the pIC50 in [5] is 4.61; in test [6], < 5.00; in [2] it was 7.07; in test [8], 5.00.
In the case of `Cc1cc(/N=N/c2ccc(S(=O)(=O)O)cc2S(=O)(=O)O)c(COP(=O)(O)O)c(C=O)c1O`, the negative-log IC50 (pIC50) in test [1] is 4.40; in test [2], 5.40.
For the compound `Cc1cc(C)cc(Nc2cc(S(=O)(=O)O)c(N)c3c2C(=O)c2ccccc2C3=O)c1`, the potentiation % in [3] was 106%.
Consider `Nc1c(S(=O)(=O)O)cc(Nc2ccc(S(=O)(=O)O)c(Nc3nc(Cl)nc(Cl)n3)c2)c2c1C(=O)c1ccccc1C2=O`, for which the negative logarithm of the IC50 (pIC50) in test [4] was < 5.00; in test [9], 8.21; in test [5], 5.00; in test [10] it was 6.37; in test [11] it was 7.88; in test [6], < 5.00. The pIC50 is 8.28 in [12]; 6.31 in test [13]; 7.10 in test [2]; < 6.92 in test [14]; < 5.00 in test [8]; < 6.92 in test [15]. The figures for the negative logarithm of the IC50 (pIC50) in test [16] and in test [17] were 5.98 and < 5.00, respectively.
Consider `Nc1c(S(=O)(=O)O)cc(Nc2cccc(Cc3ccccc3)c2)c2c1C(=O)c1ccccc1C2=O`, for which the pIC50 in test [5], in test [6] and in test [8] was < 5.00 each time. In test [3], the potentiation % is 120%.
In the case of `Nc1c(S(=O)(=O)O)cc(Nc2cc(Nc3nc(Cl)nc(Cl)n3)cc(C(=O)O)c2)c2c1C(=O)c1ccccc1C2=O`, the pIC50 in test [4] was < 5.00; in [5] it was 5.49; in [6], 5.59; in test [2], 6.53; in [8] it was 5.84.
On to `Nc1c(S(=O)(=O)O)cc(Nc2ccc(Nc3nc(Cl)nc(Nc4cccc(S(=O)(=O)O)c4)n3)c(S(=O)(=O)O)c2)c2c1C(=O)c1ccccc1C2=O` [RB 2], for which the negative-log IC50 (pIC50) in test [6] is 5.36; in [1], 4.40; in test [2], 5.40. In test [7], this compound had a pKi of 6.17.
For the compound `COc1nc(Cl)nc(Nc2ccc(Nc3cc(S(=O)(=O)O)c(N)c4c3C(=O)c3ccccc3C4=O)cc2S(=O)(=O)O)n1`, the negative logarithm of the IC50 (pIC50) in test [4] is < 5.00; in test [5], 4.62; in test [6], < 5.00; in test [2] it was 6.24; in test [8] it was < 5.00.
For the compound `Nc1c(S(=O)(=O)O)cc(Nc2ccc(Nc3nc(Cl)nc(Cl)n3)cc2)c2c1C(=O)c1ccccc1C2=O`, the negative-log IC50 (pIC50) in test [4] is < 5.00; in test [5], 4.92; in test [6], 5.00; in [2], 6.93; in [8], 5.00.
